Laboratory results reported in ChEMBL document CHEMBL1138009, “3-[3-Fluoro-5-(5-pyridin-2-yl-2H-tetrazol-2-yl)phenyl]-4-methylpyridine: a highly potent and orally bioavailable metabotropic glutamate subtype 5 (mGlu5) receptor antagonist” (Bioorg Med Chem Lett, 2004).

Experiments:
[1] = biological target: T1, Metabotropic glutamate receptor 5 (Rattus norvegicus, UniProt P31424); assay: Antagonistic activity against Metabotropic glutamate receptor 5 in [Ca2+] flux assay using glutamate (10 uM) as agonist; type: functional
Summary of the method: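 Cell-based high-throughput functional assay; glutamate 10 μM as agonist; antagonism read as change in cytosolic Ca2+ by fluorescence detection; n = 2–4, SD ≈ ±25%.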

[2] = biological target: T1, Metabotropic glutamate receptor 5; assay: Binding affinity towards Metabotropic glutamate receptor was determined by displacing [3H]3-methoxy-5-(pyridin-2-ylethynyl)pyridine from rat cortical membranes
Summary of the method: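 Radioligand displacement of [3H]-3-methoxy-5-(pyridin-2-ylethynyl)pyridine from rat cortical membranes by test compounds; n = 2–4, SD ≈ ±25%.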

[3] = biological target: Metabotropic glutamate receptor 5 (Rattus norvegicus) (UniProt P31424); assay: Effective dose against rat Metabotropic glutamate receptor 5 occupancy after i.p. dosing at 10 mg/kg of 50% PEG400/H 20; type: functional, organism-based; parameters: dose 10 mg/kg
Summary of the method: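 Rat receptor occupancy: compound given 10 mg/kg intraperitoneally in 50% PEG 400/H2O, occupancy measured at 1 h; hippocampal and plasma levels also determined at 1 h.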

[4] = Plasma clearance i.v. dosing at 2 mg/kg of 50% PEG400/H 20, po dosing at 10 mg/kg; type: ADME, organism-based; conditions: rat, iv, read-out: Clp
[5] = Oral bioavailability i.v. dosing at 2 mg/kg of 50% PEG400/H 20, po dosing at 10 mg/kg; type: ADME, organism-based; conditions: rat, in vivo
[6] = Half life i.v. dosing at 2 mg/kg of 50% PEG400/H 20, po dosing at 10 mg/kg; type: ADME, organism-based; conditions: rat, in vivo
[7] = Maximum concentration i.v. dosing at 2 mg/kg of 50% PEG400/H 20, po dosing at 10 mg/kg; type: ADME, organism-based; conditions: rat, in vivo
[8] = Oral bioavailability after i.v. dosing at 2 mg/kg of 50% PEG400/H 20, po dosing at 10 mg/kg; type: ADME, organism-based; conditions: rat, in vivo

T1 sequence (P31424 whole entry): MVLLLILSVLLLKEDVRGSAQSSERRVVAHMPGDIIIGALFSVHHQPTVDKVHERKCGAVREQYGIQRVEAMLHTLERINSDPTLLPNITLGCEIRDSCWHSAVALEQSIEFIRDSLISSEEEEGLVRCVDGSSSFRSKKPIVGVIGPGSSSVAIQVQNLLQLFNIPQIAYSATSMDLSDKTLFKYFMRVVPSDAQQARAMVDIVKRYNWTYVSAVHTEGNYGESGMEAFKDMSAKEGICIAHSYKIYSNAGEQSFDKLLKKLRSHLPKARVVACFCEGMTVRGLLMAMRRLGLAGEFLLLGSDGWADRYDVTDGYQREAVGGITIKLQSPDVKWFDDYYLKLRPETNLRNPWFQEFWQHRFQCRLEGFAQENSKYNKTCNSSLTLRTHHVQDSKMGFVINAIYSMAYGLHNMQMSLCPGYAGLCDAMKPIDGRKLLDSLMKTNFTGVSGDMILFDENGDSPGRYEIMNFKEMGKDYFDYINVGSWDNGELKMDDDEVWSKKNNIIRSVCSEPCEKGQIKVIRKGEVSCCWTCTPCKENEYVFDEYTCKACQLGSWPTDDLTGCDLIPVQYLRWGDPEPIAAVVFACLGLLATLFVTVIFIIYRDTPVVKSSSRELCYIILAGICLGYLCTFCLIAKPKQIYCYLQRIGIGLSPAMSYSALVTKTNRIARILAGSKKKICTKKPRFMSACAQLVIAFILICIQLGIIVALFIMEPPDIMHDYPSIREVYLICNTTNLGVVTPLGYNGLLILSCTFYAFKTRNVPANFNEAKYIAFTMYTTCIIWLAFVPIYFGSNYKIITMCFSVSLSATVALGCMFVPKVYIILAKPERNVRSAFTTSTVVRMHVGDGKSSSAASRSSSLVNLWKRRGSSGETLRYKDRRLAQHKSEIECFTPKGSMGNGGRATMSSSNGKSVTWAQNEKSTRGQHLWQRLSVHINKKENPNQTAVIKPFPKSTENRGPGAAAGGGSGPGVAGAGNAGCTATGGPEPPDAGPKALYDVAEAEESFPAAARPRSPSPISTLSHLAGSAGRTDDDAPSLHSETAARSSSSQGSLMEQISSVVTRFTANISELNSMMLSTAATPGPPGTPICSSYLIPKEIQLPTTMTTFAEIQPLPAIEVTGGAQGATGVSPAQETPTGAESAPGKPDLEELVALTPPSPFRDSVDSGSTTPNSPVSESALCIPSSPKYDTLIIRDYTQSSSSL
Sequence of Metabotropic glutamate receptor 5 (Rattus norvegicus) (P31424 21-1203 limits assumed): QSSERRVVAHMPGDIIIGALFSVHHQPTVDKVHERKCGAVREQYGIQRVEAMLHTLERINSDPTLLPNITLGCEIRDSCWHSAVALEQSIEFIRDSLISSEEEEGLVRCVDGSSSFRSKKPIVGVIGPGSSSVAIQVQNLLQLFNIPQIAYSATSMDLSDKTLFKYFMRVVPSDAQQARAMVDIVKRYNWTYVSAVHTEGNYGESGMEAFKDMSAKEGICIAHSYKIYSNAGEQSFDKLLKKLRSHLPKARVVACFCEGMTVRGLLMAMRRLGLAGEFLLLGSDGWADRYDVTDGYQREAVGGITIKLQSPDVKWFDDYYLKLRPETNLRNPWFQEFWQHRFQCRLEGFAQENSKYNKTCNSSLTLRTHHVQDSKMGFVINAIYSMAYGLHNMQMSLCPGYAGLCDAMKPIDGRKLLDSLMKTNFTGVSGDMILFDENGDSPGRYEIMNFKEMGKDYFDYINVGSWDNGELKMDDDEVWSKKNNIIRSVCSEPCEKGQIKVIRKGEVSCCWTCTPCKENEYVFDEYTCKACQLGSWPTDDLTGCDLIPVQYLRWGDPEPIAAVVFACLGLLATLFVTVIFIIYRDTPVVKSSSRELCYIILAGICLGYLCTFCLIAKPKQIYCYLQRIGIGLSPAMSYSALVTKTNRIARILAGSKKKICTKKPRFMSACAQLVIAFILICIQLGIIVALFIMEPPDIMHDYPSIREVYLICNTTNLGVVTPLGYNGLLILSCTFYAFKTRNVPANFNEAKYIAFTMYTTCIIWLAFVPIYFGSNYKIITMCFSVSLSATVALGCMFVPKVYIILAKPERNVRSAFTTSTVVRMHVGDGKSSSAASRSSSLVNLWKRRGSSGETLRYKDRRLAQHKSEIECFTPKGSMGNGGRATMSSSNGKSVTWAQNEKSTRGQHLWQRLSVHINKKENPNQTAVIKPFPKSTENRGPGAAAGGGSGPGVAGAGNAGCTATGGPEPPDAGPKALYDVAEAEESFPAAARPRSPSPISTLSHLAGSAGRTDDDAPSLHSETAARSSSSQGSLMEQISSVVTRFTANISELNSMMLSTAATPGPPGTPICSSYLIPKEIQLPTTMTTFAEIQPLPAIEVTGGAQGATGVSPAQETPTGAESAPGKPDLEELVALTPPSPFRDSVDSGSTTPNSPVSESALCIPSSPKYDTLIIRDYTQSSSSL

## Fc1cc(-c2ccncc2)cc(-n2nnc(-c3ccccn3)n2)c1
[1]
  IC50: 956 nM
[2]
  Ki: 575 nM

## N#Cc1cccc(-c2cc(F)cc(-n3nnc(-c4ccccn4)n3)c2)c1
[1]
  IC50: 253 nM
[2]
  Ki: 12 nM

## Nc1ccccc1-c1cc(F)cc(-n2nnc(-c3ccccn3)n2)c1
[1]
  IC50: 8 nM
[2]
  Ki: 7 nM

## Nc1cccnc1-c1cc(F)cc(-n2nnc(-c3ccccn3)n2)c1
[1]
  IC50: 19 nM
[2]
  Ki: 31 nM

## Fc1cc(-c2ccccn2)cc(-n2nnc(-c3ccccn3)n2)c1
[1]
  IC50: 39 nM
[2]
  Ki: 95 nM

## Cc1cccc(-c2cc(F)cc(-n3nnc(-c4ccccn4)n3)c2)c1
[1]
  IC50: 1470 nM

## Cc1ncccc1-c1cc(F)cc(-n2nnc(-c3ccccn3)n2)c1
[1]
  IC50: 41 nM
[2]
  Ki: 45 nM

## Fc1cc(-c2cccnc2)cc(-n2nnc(-c3ccccn3)n2)c1
[1]
  IC50: 12 nM
[2]
  Ki: 37 nM

## Cc1ccc(-c2cc(F)cc(-n3nnc(-c4ccccn4)n3)c2)cc1
[1]
  IC50: > 3000 nM

## N#Cc1ccccc1-c1cc(F)cc(-n2nnc(-c3ccccn3)n2)c1
[1]
  IC50: 6 nM
[2]
  Ki: 4 nM

## Cc1cnccc1-c1cc(F)cc(-n2nnc(-c3ccccn3)n2)c1
[1]
  IC50: 63 nM
[2]
  Ki: 33 nM

## Cc1ccncc1-c1cc(F)cc(-n2nnc(-c3ccccn3)n2)c1
[3]
  Occupancy: 95
[4]
  clearance: 39 mL/min/kg
[5]
  bioavailability: 12%
[1]
  IC50: 5 nM
[6]
  half-life: 1.6 h
[2]
  Ki: 2 nM
[7]
  Cmax: 900 nM

## Nc1ccncc1-c1cc(F)cc(-n2nnc(-c3ccccn3)n2)c1
[1]
  IC50: 108 nM
[2]
  Ki: 20 nM

## Cc1ccc(-c2cc(F)cc(-n3nnc(-c4ccccn4)n3)c2)cn1
[1]
  IC50: 57 nM
[2]
  Ki: 36 nM

## Fc1cc(-c2ccccc2)cc(-n2nnc(-c3ccccn3)n2)c1
[1]
  IC50: 247 nM
[2]
  Ki: 53 nM

## Cc1cccnc1-c1cc(F)cc(-n2nnc(-c3ccccn3)n2)c1
[1]
  IC50: 31 nM
[2]
  Ki: 24 nM

## Cc1ccccc1-c1cc(F)cc(-n2nnc(-c3ccccn3)n2)c1
[1]
  IC50: 120 nM
[2]
  Ki: 23 nM

## Cc1cncc(-c2cc(F)cc(-n3nnc(-c4ccccn4)n3)c2)c1
[1]
  IC50: 499 nM
[2]
  Ki: 272 nM

## N#Cc1cc(F)cc(-n2nnc(-c3ccccn3)n2)c1
[4]
  clearance: 17 mL/min/kg
[8]
  bioavailability: 26%
[1]
  IC50: 4 nM
[6]
  T1/2: 2.9 h
[2]
  Ki: 14 nM
